Test results: ChEMBL document CHEMBL1122603, “2-Acetylpyridine thiosemicarbazones. 9. Derivatives of 2-acetylpyridine 1-oxide as potential antimalarial agents” (1984)
In brackets after ≈: the same amount, converted by molar mass.

How the values were obtained:
[1] = tested on: Mus musculus; test: In vivo antimalarial activity against Plasmodium berghei in the mice (Mus musculus) at 320 mg/kg dosage; T= Toxicity; assay type: functional, organism-based; set-up: dose 320 mg/kg
Method in brief: (§1)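 Mortality-based mouse test against the drug-sensitive P. berghei strain KBG 173, run at the Leo Rane Laboratory. Groups of five mice per dose level were scored for cures and for toxic deaths.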

[2] = tested on: Plasmodium berghei; test: Increase in mean survival time in Plasmodium berghei inoculated mice (Mus musculus) following 40 mg/kg administration; assay type: functional
[3] = tested on: Mus musculus; test: In vivo antimalarial activity against Plasmodium berghei in the mice (Mus musculus) at 640 mg/kg dosage; T= Toxicity; assay type: functional, organism-based; set-up: dose 640 mg/kg; method in brief: as §1
[4] = tested on: Mus musculus; test: In vivo antimalarial activity against Plasmodium berghei in the mice (Mus musculus) at 80 mg/kg dosage; C=cure; assay type: functional, organism-based; set-up: dose 80 mg/kg; method in brief: as §1
[5] = tested on: Mus musculus; test: In vivo antimalarial activity against Plasmodium berghei in the mice (Mus musculus) at 160 mg/kg dosage; C=cure; assay type: functional, organism-based; set-up: dose 160 mg/kg; method in brief: as §1
[6] = tested on: Mus musculus; test: In vivo antimalarial activity against Plasmodium berghei in the mice (Mus musculus) at 160 mg/kg dosage; assay type: functional; method in brief: as §1
[7] = tested on: Mus musculus; test: In vivo antimalarial activity against Plasmodium berghei in the mice (Mus musculus) at 40 mg/kg dosage; assay type: functional; method in brief: as §1
[8] = tested on: Plasmodium falciparum; test: In vitro antimalarial potency against chloroquine-sensitive, pyrimethamine-resistant Plasmodium falciparum CAMP; assay type: functional; settings: read-out: ID50 (the source's name)
Method in brief: (§2)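 Semiautomated culture assay on P. falciparum. Stocks were 1 mg/mL in 1:1 DMSO/EtOH, diluted in culture medium as seven 2-fold steps over a 64-fold range, with chloroquine and mefloquine as plate controls. Plates ran 24 h at 37 °C under 5% O2/5% CO2/90% N2, then [G-3H]hypoxanthine was added for 18 h more. Harvested incorporation was read by scintillation counting as the viability index.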

[9] = tested on: Plasmodium falciparum; test: In vitro antimalarial potency against multidrug-resistant Plasmodium falciparum Vietnam Smith strain; assay type: functional; settings: read-out: ID50 (the source's name); method in brief: as §2
[10] = tested on: Mus musculus; test: In vivo antimalarial activity against Plasmodium berghei in the mice (Mus musculus) at 640 mg/kg dosage; assay type: functional; method in brief: as §1
[11] = tested on: Mus musculus; test: In vivo antimalarial activity against Plasmodium berghei in the mice (Mus musculus) at 80 mg/kg dosage; assay type: functional; method in brief: as §1
[12] = tested on: Plasmodium berghei; test: Increase in mean survival time in Plasmodium berghei inoculated mice (Mus musculus) following 160 mg/kg administration; assay type: functional
[13] = tested on: Mus musculus; test: In vivo antimalarial activity against Plasmodium berghei in the mice (Mus musculus) at 320 mg/kg dosage; C=cure; assay type: functional, organism-based; set-up: dose 320 mg/kg; method in brief: as §1
[14] = tested on: Mus musculus; test: In vivo antimalarial activity against Plasmodium berghei in the mice (Mus musculus) at 640 mg/kg dosage; C=cure; assay type: functional, organism-based; set-up: dose 640 mg/kg; method in brief: as §1
[15] = tested on: Mus musculus; test: In vivo antimalarial activity against Plasmodium berghei in the mice (Mus musculus) at 320 mg/kg dosage; assay type: functional; method in brief: as §1
[16] = tested on: Mus musculus; test: In vivo antimalarial activity against Plasmodium berghei in the mice (Mus musculus) at 20 mg/kg dosage; assay type: functional; method in brief: as §1

Compound: CCOC(=O)N1CCN(/C(S)=N/N=C(\C)c2cccc[n+]2[O-])CC1
- increase in mean survival time [1]: Toxic
- increase in mean survival time [2]: 4.7 days
- increase in mean survival time [3]: Toxic
- increase in mean survival time [4]: Cures
- increase in mean survival time [5]: Cures

Compound: C/C(=N\N=C(/S)N(C)C)c1cccc[n+]1[O-]
- increase in mean survival time [6]: 4.2 days
- increase in mean survival time [1]: Toxic
- increase in mean survival time [7]: 2.3 days
- IC50 [8]: 0.054 µg/mL (≈ 0.227 µM)
- IC50 [9]: 0.078 µg/mL (≈ 0.327 µM)
- increase in mean survival time [10]: 6.9 days
- increase in mean survival time [11]: 0.7 days

Compound: CC(N/N=C(\S)N1CCCC1)c1cccc[n+]1[O-] (stereo not drawn)
- increase in mean survival time [2]: 0.8 days
- increase in mean survival time [10]: 1.6 days
- increase in mean survival time [12]: 0 days

Compound: C/C(=N\N=C(/S)N1CCSCC1)c1cccc[n+]1[O-]
- IC50 [8]: 0.044 µg/mL (≈ 0.148 µM)
- increase in mean survival time [2]: 0.1 days
- increase in mean survival time [10]: 1.5 days
- increase in mean survival time [12]: 0.9 days

Compound: C/C(=N\N=C(/S)N1CCCC1)c1cccc[n+]1[O-]
- IC50 [8]: 0.048 µg/mL (≈ 0.182 µM)
- IC50 [9]: 0.044 µg/mL (≈ 0.166 µM)
- cure outcome [13]: Cures
- increase in mean survival time [2]: 0.9 days
- increase in mean survival time [10]: 5.9 days
- increase in mean survival time [11]: 1.1 days
- increase in mean survival time [12]: 1.5 days

Compound: C/C(=N\N=C(/S)N1CCCCC1C)c1cccc[n+]1[O-] (stereo not drawn)
- IC50 [8]: 0.077 µg/mL (≈ 0.263 µM)
- IC50 [9]: 0.08 µg/mL (≈ 0.274 µM)
- cure outcome [13]: Cures
- increase in mean survival time [2]: 2.3 days
- cures (mice cured) [14]: Cures
- increase in mean survival time [11]: 3.3 days
- increase in mean survival time [5]: Cures

Compound: C/C(=N\N=C(/S)N1CCN(c2ccccc2)CC1)c1cccc[n+]1[O-]
- IC50 [8]: 0.062 µg/mL (≈ 0.174 µM)
- increase in mean survival time [15]: 9.1 days
- increase in mean survival time [2]: 0.1 days
- increase in mean survival time [10]: 8.3 days
- increase in mean survival time [11]: 1.7 days
- increase in mean survival time [12]: 3.5 days

Compound: CC(N/N=C(\S)N1CCCCCC1)c1cccc[n+]1[O-] (stereo not drawn)
- increase in mean survival time [15]: 1.6 days
- increase in mean survival time [2]: -0.2 days
- increase in mean survival time [10]: 3.5 days
- increase in mean survival time [11]: 0.4 days
- increase in mean survival time [12]: 0.8 days

Compound: C/C(=N\N=C(/S)N1CCN(C=O)CC1)c1cccc[n+]1[O-]
- increase in mean survival time [2]: -0.3 days
- increase in mean survival time [3]: Toxic
- increase in mean survival time [12]: 0.3 days

Compound: C/C(=N\N=C(/S)N1CC(C)OC(C)C1)c1cccc[n+]1[O-] (stereo not drawn)
- IC50 [8]: 0.041 µg/mL (≈ 0.133 µM)
- IC50 [9]: 0.046 µg/mL (≈ 0.149 µM)
- increase in mean survival time [2]: 4.9 days
- cures (mice cured) [14]: Cures
- increase in mean survival time [11]: 6.1 days
- increase in mean survival time [12]: 6.1 days

Compound: 3-Aza-bicyclo[3.2.2]nonane-3-carbothioic acid [1-(1-oxy-pyridin-2-yl)-ethylidene]-hydrazide; compound with copper(I) chloride
- increase in mean survival time [2]: -0.3 days
- increase in mean survival time [10]: 2.4 days
- increase in mean survival time [12]: 1.4 days

Compound: CC(N/N=C(\S)N1CCN(c2ccccn2)CC1)c1cccc[n+]1[O-] (stereo not drawn)
- increase in mean survival time [10]: 3.4 days
- increase in mean survival time [12]: 0.2 days

Compound: C/C(=N\N=C(/S)N1CC2CCC(CC2)C1)c1cccc[n+]1[O-]
- IC50 [8]: 0.086 µg/mL (≈ 0.27 µM)
- IC50 [9]: 0.083 µg/mL (≈ 0.261 µM)
- increase in mean survival time [15]: 4.9 days
- increase in mean survival time [2]: -0.7 days
- cures (mice cured) [14]: Cures
- increase in mean survival time [11]: 0.1 days
- increase in mean survival time [12]: 1.1 days

Compound: CC(N/N=C(\S)N1CCCCC1)c1cccc[n+]1[O-] (stereo not drawn)
- increase in mean survival time [2]: 0.2 days
- increase in mean survival time [10]: 1.8 days
- increase in mean survival time [12]: 0.2 days

Compound: C/C(=N\N=C(/S)N1CCCC(C)C1)c1cccc[n+]1[O-] (stereo not drawn)
- IC50 [8]: 0.039 µg/mL (≈ 0.133 µM)
- IC50 [9]: 0.051 µg/mL (≈ 0.174 µM)
- increase in mean survival time [15]: 1.4 days
- increase in mean survival time [2]: 1.5 days
- cures (mice cured) [14]: Cures
- increase in mean survival time [11]: 1.6 days
- increase in mean survival time [12]: 4.7 days

Compound: C/C(=N\N=C(/S)N1CCN(c2ccccn2)CC1)c1cccc[n+]1[O-]
- cure outcome [13]: Cures
- increase in mean survival time [2]: 0.5 days
- cures (mice cured) [14]: Cures
- increase in mean survival time [11]: 0.3 days
- increase in mean survival time [12]: 1.9 days

Compound: C/C(=N\N=C(/S)N1CCCCCC1)c1cccc[n+]1[O-]
- increase in mean survival time [15]: 4.9 days
- increase in mean survival time [2]: 0.9 days
- increase in mean survival time [10]: 7.1 days
- increase in mean survival time [11]: 0.7 days
- increase in mean survival time [12]: 3.1 days

Compound: CC(N/N=C(\S)N1CC2CCC(CC2)C1)c1cccc[n+]1[O-] (stereo not drawn)
- increase in mean survival time [15]: 2.5 days
- increase in mean survival time [2]: -0.3 days
- cures (mice cured) [14]: Cures
- increase in mean survival time [11]: 0.7 days
- increase in mean survival time [12]: 0.9 days
- increase in mean survival time [16]: -0.1 days

Compound: C/C(=N\N=C(/S)N1CCC(C)CC1)c1cccc[n+]1[O-]
- IC50 [8]: 0.074 µg/mL (≈ 0.253 µM)
- IC50 [9]: 0.073 µg/mL (≈ 0.25 µM)
- increase in mean survival time [15]: 4.2 days
- increase in mean survival time [2]: 0.6 days
- cures (mice cured) [14]: Cures
- increase in mean survival time [11]: 2.2 days
- increase in mean survival time [12]: 2.3 days

Compound: CCOC(=O)N1CCN(/C(S)=N/NC(C)c2cccc[n+]2[O-])CC1 (stereo not drawn)
- increase in mean survival time [15]: 8 days
- increase in mean survival time ([2]; 40 mg/kg): 1.2 days
- increase in mean survival time [10]: 9 days
- increase in mean survival time [11]: 6 days
- increase in mean survival time [12]: 6.6 days

Compound: C/C(=N\N=C(/S)N1CCCCC1)c1cccc[n+]1[O-]
- cure outcome [13]: Cures
- increase in mean survival time [2]: 3.5 days
- cures (mice cured) [14]: Cures
- increase in mean survival time [11]: 1.3 days
- increase in mean survival time [12]: 6.3 days
